SIRT5 inh: blocks human SIRT5 desuccinylation of peptide | Q9NXA8 | Purified SirT5, succinyl-peptide AMC, trypsin-coupled fluorescence | inhibition, % at 15 µM | 330,000 tested, 1.1% active | AID 652115; in the data active = inhibition above about 15%; inconclusive = no clear call, values can overlap the other calls
E-sel inducer: induces E-selectin expression in human endothelial cells | P16581 | HUVEC E-selectin immunofluorescence imaging; normalized: neutral wells 0, TNF-alpha wells 100 | activation, % at 7.58 µM | 260,000 tested, 0.37% active | AID 686992;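 active = mean E-selectin-positive cell signal at least 10% of the positive control, reached in at least 60% of replicates, without over 20% cell loss; inconclusive = no rule given, readout overlaps actives, possibly toxicity-flagged; inactive = the rest, including those meeting only one limit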
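material = human umbilical vein endothelial cells (HUVEC), E-selectin induction | quantity = 3,000 cells/well | medium = EGM-2 growth medium on 0.1% gelatin-coated wells | technique = immunofluorescence imaging | read-out basis = % PE-positive cells | control set = TNF-alpha positive control, DMSO neutral control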
DENV2 CPE: inhibitors of DENV2 cytopathic effect | CPE inhibition, % at 9.99 µM | AID 651640 | DENV2-infected cells, cytopathic effect rescue, plate reader | 350,000 tested, 1.7% active; in the data active = CPE inhibition above about 20%, passing the limit was not always enough; inconclusive = no clear call, values can overlap the other calls; tested in BHK-21 cells;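 also: 0% = median of neutral control wells and 100% = median of positive control wells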
An asterisk follows results filed as active. An excerpt weighted towards active compounds, which were near 2.8% of everything screened.

Screening C/C=C(\C)C(=O)N1CC2(CC(c3cccc(NC(=O)COc4ccc(Cl)cc4)c3)=NO2)C[C@@H]1C(N)=O (stereo partly specified) returned SIRT5 inh -4, E-sel inducer 0 and DENV2 CPE -5.
Screening CN1[C@H](C(=O)NCc2ccccn2)[C@@H](CO)[C@@H]2Cn3c(ccc(-c4cccc(F)c4)c3=O)[C@@H]21 returned SIRT5 inh 6, E-sel inducer -1 and DENV2 CPE -11.
`O=C(NCCCn1ccnc1)/C(=C/c1cccs1)NC(=O)c1ccco1` gave E-sel inducer 6 and DENV2 CPE 5.
Screening C[C@H]1CN([C@@H](C)CO)C(=O)c2cccc(NS(=O)(=O)c3ccc(Cl)cc3)c2O[C@H]1CN(C)C(=O)Nc1ccccc1 returned SIRT5 inh 2, E-sel inducer -1 and DENV2 CPE 40*.
`CC(=O)N(C)C[C@H]1Oc2cc(/C=C/c3ccccc3)ccc2S(=O)(=O)N([C@@H](C)CO)C[C@@H]1C` gave SIRT5 inh 4, E-sel inducer 0 and DENV2 CPE -1.
Nn1c(C2CCC2)nc2cc(Cl)ccc2c1=O was read as SIRT5 inh 18* and DENV2 CPE 3.
Screening COc1ccc(NC(=O)CC2C(=O)N(c3ccccc3)C(=O)N2CCc2cccs2)cc1 (stereo unspecified) returned SIRT5 inh -4 and DENV2 CPE -8.
Cc1ccc(S(=O)(=O)Nc2cccc3c2O[C@H](CN(C)C(=O)NC2CCCCC2)[C@@H](C)CN([C@@H](C)CO)C3=O)cc1 was read as SIRT5 inh 3, E-sel inducer 0 and DENV2 CPE -6.
For CN1C(=O)c2cc(NC(=O)c3ccc(F)cc3)ccc2OC[C@H]2O[C@@H](CC(=O)NCC3CCCCC3)CC[C@@H]21 the results were SIRT5 inh 2, E-sel inducer 0 and DENV2 CPE inconclusive.
For O=C(c1ccc(F)cc1)N1CC(=O)N2[C@H](C1)[C@H](c1ccc(-c3ccccc3)cc1)[C@@H]2CO the results were SIRT5 inh 0, E-sel inducer 0 and DENV2 CPE -5.
For COc1ccc(NC(=O)Nc2ccc3c(c2)CC(=O)N([C@@H](C)CO)C[C@@H](C)[C@@H](CN(C)C(=O)Nc2ccccc2)O3)cc1 the results were SIRT5 inh -2, E-sel inducer 0 and DENV2 CPE -10.
For C[C@@H]1CN([C@H](C)CO)C(=O)c2cc(NS(=O)(=O)c3cn(C)cn3)ccc2O[C@H]1CN(C)S(C)(=O)=O the results were SIRT5 inh -6, E-sel inducer -13 and DENV2 CPE -3.
`C/C=C/c1ccc([C@@H]2[C@H](CO)N(C(=O)CN(C)C)C23CN(C(=O)C2CC2)C3)cc1` gave SIRT5 inh -2, E-sel inducer 0 and DENV2 CPE -6.
Screening COc1ccc2c3c([nH]c2c1)[C@@H](CO)N(S(=O)(=O)c1ccc(C)cc1)CC31CN(Cc2ccccc2)C1 returned SIRT5 inh -3, E-sel inducer 0 and DENV2 CPE 2.
For COCC#Cc1ccc2c(c1)O[C@@H](CN(C)Cc1ccncc1)[C@@H](C)CN([C@@H](C)CO)S2(=O)=O the results were SIRT5 inh -6, E-sel inducer 0 and DENV2 CPE 22*.
COC(=O)c1ccc(/C=C2/SC(=S)N(CCC(=O)NCCCN3CCOCC3)C2=O)cc1 was read as SIRT5 inh 23* and DENV2 CPE 9.
O=C(c1ccco1)N1CCC(N2CCN(c3ccccc3)CC2)CC1 was read as SIRT5 inh -1, E-sel inducer 0 and DENV2 CPE -4.
Screening CO[C@@H]1CN(C)C(=O)c2ccc(NC(C)=O)cc2OC[C@@H](C)N(C(=O)CN2CCOCC2)C[C@H]1C returned SIRT5 inh 1 and DENV2 CPE 3.
For Cc1ccc(C(=O)N/C(=C/c2cccs2)C(=O)NCCCn2ccnc2)cc1 the results were SIRT5 inh 0 and DENV2 CPE 31*.
For COc1cccc(C#Cc2cnc3c(c2)C(=O)N([C@H](C)CO)C[C@@H](C)[C@@H](CN(C)C(=O)C2CCOCC2)O3)c1 the results were SIRT5 inh 2 and E-sel inducer 0.
`COc1cc(C=C2C(=O)C=CC2=O)ccc1O` gave SIRT5 inh 28*, E-sel inducer 0 and DENV2 CPE -2.
For CCCNC(=O)N1CC2(CCN(C(=O)C3CCCCC3)CC2)c2c([nH]c3cc(OC)ccc23)[C@@H]1CO the results were E-sel inducer 0 and DENV2 CPE -1.
Screening CN(C)Cc1cn(CC[C@H]2CC[C@@H](NC(=O)Nc3ccccc3F)[C@@H](CO)O2)nn1 returned SIRT5 inh 18*, E-sel inducer 0 and DENV2 CPE -2.

Bioassay records from PubChem.
